According to ChEMBL document CHEMBL1811804, “Benzyl derivatives with in vitro binding affinity for human opioid and cannabinoid receptors from the fungus Eurotium repens” (J Nat Prod, 2011):

Experiments:
Format in all cases: cell-based
[1] = biological target: T1, Delta-type opioid receptor (Homo sapiens, UniProt P41143); assay: Binding affinity at human delta opioid receptor expressed in CHO-K1 cells at 10 uM
Outline: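 Opioid membrane binding with test compound at 10 μM final; radioligand and membrane amounts set from saturation experiments. Incubation 25 °C, 60 min, then rapid filtration through BSA-presoaked filters, buffer wash and scintillation counting.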

Cannabinoid receptor 1 [2] = biological target: T2, Cannabinoid receptor 1 (Homo sapiens, UniProt P21554); assay: Binding affinity at human CB1 receptor expressed in CHO-K1 cells at 10 uM
T2 sequence (P21554 whole entry): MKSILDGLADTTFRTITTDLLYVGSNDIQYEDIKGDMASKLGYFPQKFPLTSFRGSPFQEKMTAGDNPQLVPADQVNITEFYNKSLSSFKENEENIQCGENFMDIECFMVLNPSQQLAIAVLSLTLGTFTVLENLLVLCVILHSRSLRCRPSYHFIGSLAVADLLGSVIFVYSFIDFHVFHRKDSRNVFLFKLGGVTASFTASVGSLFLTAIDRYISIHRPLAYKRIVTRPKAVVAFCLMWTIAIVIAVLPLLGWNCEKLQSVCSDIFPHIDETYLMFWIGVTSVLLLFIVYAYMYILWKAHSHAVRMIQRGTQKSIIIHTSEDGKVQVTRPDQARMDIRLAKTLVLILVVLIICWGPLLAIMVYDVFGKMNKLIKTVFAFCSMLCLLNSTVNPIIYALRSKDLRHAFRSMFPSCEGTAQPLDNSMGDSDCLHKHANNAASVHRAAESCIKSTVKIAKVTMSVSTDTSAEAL

Cannabinoid receptor 2 [3] = biological target: T3, Cannabinoid receptor 2 (Homo sapiens, UniProt P34972); assay: Binding affinity at human CB2 receptor expressed in CHO-K1 cells at 10 uM
T3 sequence (P34972 whole entry): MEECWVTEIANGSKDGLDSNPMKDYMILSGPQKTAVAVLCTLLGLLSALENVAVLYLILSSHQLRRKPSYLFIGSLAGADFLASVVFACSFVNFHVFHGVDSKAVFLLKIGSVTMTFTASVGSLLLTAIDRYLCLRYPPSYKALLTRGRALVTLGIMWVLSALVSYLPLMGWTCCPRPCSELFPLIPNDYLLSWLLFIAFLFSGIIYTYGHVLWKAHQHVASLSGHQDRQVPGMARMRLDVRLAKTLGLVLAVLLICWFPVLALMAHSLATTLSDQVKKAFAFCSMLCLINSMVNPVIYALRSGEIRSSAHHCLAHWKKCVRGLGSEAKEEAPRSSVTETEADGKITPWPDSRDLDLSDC
Outline: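 CHO-K1 cells stably transfected with full-length human CB1 or CB2 cDNA, cultured in DMEM/F-12 with 10% FBS and G418 or hygromycin B. Membranes (10 μg) incubated with test compound at 10 μM final and 0.6 nM [3H]CP-55,940 in 50 mM Tris pH 7.4, 154 mM NaCl, 20 mM Di-Na-EDTA, 0.02% BSA, 37 °C, 90 min. Filtration, scintillation counting; nonspecific binding (1 μM CP-55,940) subtracted; % displacement.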

Mu-type opioid receptor = Mu-type opioid receptor (Homo sapiens, UniProt P35372); assay: Displacement of [3H]DAMGO from human mu opioid receptor expressed in CHO-K1 cells after 60 mins by scintillation counting
Sequence of Mu-type opioid receptor (P35372 whole entry): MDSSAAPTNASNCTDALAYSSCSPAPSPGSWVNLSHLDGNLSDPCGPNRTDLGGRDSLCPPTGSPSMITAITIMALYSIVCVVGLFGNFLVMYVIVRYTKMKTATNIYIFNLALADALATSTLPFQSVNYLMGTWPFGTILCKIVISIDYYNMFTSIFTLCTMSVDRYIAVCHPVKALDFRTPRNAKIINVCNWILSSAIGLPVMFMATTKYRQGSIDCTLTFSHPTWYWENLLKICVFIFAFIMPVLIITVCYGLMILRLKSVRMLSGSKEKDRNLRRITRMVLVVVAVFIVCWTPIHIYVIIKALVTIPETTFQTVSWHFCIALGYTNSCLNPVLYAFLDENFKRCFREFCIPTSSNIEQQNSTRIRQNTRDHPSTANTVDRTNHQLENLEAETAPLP
Outline: (§1)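 Opioid receptor membranes incubated with radioligand (amounts set from saturation experiments) at 25 °C for 60 min, test compound at 300 μM to 1.7 nM in dose-response. Rapid filtration through BSA-presoaked filters, scintillation counting; nonspecific binding (10 μM DPDPE, nor-binaltorphimine or DAMGO) subtracted. IC50 = concentration for 50% inhibition of 3H-ligand binding.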

[4] = biological target: T1, Delta-type opioid receptor; assay: Displacement of [3H]DPDPE from human delta opioid receptor expressed in CHO-K1 cells after 60 mins by scintillation counting; outline: as §1
Cannabinoid receptor 1 [5] = biological target: T2, Cannabinoid receptor 1; assay: Displacement of [3H]CP-55,940 from human CB1 receptor expressed in CHO-K1 cells after 90 mins by scintillation counting
Outline: (§2)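 Membranes from CHO-K1 cells stably expressing human CB1 or CB2, 10 μg per well, with 0.6 nM [3H]CP-55,940 in 50 mM Tris pH 7.4, 154 mM NaCl, 20 mM Di-Na-EDTA, 0.02% BSA; 37 °C for 90 min. Dose-response from 300 μM to 1.7 nM.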

Cannabinoid receptor 2 [6] = biological target: T3, Cannabinoid receptor 2; assay: Displacement of [3H]CP-55,940 from human CB2 receptor expressed in CHO-K1 cells after 90 mins by scintillation counting; outline: as §2
[7] = biological target: Kappa-type opioid receptor (Homo sapiens, UniProt P41145); assay: Displacement of [3H]nor-Binaltorphimine from human kappa opioid receptor expressed in CHO-K1 cells after 60 mins by scintillation counting; outline: as §1
Sequence of Kappa-type opioid receptor (P41145 whole entry): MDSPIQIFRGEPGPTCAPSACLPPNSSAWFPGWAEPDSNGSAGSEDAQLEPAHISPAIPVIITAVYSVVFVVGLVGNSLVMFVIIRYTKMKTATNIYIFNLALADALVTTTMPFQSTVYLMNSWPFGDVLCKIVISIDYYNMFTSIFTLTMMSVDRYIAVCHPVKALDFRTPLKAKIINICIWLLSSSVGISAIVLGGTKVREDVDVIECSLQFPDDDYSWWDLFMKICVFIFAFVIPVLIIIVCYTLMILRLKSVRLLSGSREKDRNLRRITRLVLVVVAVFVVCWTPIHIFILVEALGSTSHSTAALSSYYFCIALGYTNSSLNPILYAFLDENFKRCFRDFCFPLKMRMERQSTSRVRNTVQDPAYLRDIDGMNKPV

T1 sequence (P41143 whole entry): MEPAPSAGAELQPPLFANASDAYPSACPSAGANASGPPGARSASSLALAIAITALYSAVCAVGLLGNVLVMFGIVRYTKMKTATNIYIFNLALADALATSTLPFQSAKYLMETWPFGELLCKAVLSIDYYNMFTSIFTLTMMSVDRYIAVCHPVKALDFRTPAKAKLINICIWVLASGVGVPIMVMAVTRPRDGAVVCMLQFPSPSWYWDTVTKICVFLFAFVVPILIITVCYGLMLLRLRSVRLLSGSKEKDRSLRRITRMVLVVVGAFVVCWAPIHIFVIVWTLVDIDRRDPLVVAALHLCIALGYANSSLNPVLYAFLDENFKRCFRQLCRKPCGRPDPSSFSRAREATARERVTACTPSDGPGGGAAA

Activity [1] | Activity (Cannabinoid receptor 1 [2]) | Activity (Cannabinoid receptor 2 [3]) | IC50 (Mu-type opioid receptor) | IC50 [4] | IC50 (Cannabinoid receptor 1 [5]) | IC50 (Cannabinoid receptor 2 [6]) | IC50 [7] | SMILES
< 40% | < 40% | < 40% | – | – | – | – | – | CCC/C=C/c1cc2c(C=O)c(O)c(CC=C(C)C)cc2o1
< 40% | < 40% | < 40% | 7.2 µM | – | – | – | – | CCCCC/C=C/c1c(O)cc(CC=C(C)C)c(O)c1C=O [TETRAHYDROAUROGLAUCIN]
62.2% | < 40% | < 40% | – | 5.4 µM | – | – | – | CCCCC/C=C/c1c(O)cc(CC=C(C)C)c(O)c1CO
< 40% | 62.6% | 43.1% | – | – | 15.2 µM | 19.9 µM | – | C/C=C/C=C/C=C/c1c(O)cc(CC=C(C)C)c(O)c1C=O [AUROGLAUCIN]
< 40% | – | – | – | – | – | – | 32.4 µM | CCCCC/C=C/c1c(O)cc(CC=C(C)C)c2c1CC(O)O2 (stereo not given)
< 40% | < 40% | < 40% | – | – | – | – | – | Cc1c(O)cc(O)c2c1COC2=O
52.5% | < 40% | < 40% | – | – | – | – | – | CCCCCCCc1c(O)cc(CC=C(C)C)c(O)c1C=O
< 40% | < 40% | < 40% | – | – | – | – | – | CCC/C=C/C=C/c1c(O)cc(CC=C(C)C)c(O)c1C=O

SMILES | Activity [1] | Activity (Cannabinoid receptor 1 [2]) | Activity (Cannabinoid receptor 2 [3]) | IC50 (Mu-type opioid receptor) | IC50 [4] | IC50 (Cannabinoid receptor 1 [5]) | IC50 (Cannabinoid receptor 2 [6]) | IC50 [7]
C=CC(C)(C)c1[nH]c2c(CC=C(C)C)cc(CC=C(C)C)cc2c1C[C@@H]1NC(=O)[C@H](C)NC1=O | < 40% | < 40% | < 40% | – | – | – | – | –
